Paper PMC5045767 (Bioorganic & medicinal chemistry, 2016)
pIC50: −log10 of the molar value. Values after ≈ are worked out from the molar mass of the structure shown. “Also recorded” adds a separate entry of the source. Where two headings read alike, the source gives them in different places.

Tests used:
[1] = test system: S. epidermidis ATCC 35984 (strain AC); test: ROS production, DCFH-DA staining; type: cell-based; details: 1× and 4× MIC, 1 h at 37 °C
How it was run: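 Untreated cells served as negative control and 1 mM H2O2 as positive control. Cells were then stained with DCFH-DA (40 μg/mL) and examined by fluorescence microscopy.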

E. faecium BM4105-RF = test: MIC, broth double dilution; type: cell-based; details: Enterococcus faecium, BM4105RF, strain AF = E. faecium BM4105-RF
[2] = test system: S. epidermidis ATCC 35984 (strain AC); test: membrane disruption, propidium iodide staining; type: cell-based; details: 1× and 4× MIC
How it was run: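 Membrane integrity was assessed by propidium iodide uptake, with red-stained cells scored as membrane-compromised. […] Controls: untreated and aminoglycoside-treated cells (negative), and a tobramycin derivative carrying a C14 linear alkyl thioether at the 6″-position (positive).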

MRSA S22 (strain W) = test: time-kill assay; type: cell-based, S. aureus; details: 4× MIC, over 24 h
S. aureus strains = test: MIC over the panel of S. aureus strains; type: cell-based
HEK-293 = test: mammalian cytotoxicity; type: cell-based; details: for difference between cytotoxic concentration and MIC values: HEK-293 vs MRSA strains, depending on the strain; for cytotoxicity (significant = >20% cell death): up until 10 μg/mL, HEK-293
[3] = MIC broth double-dilution assay with the inoculum size of the time-kill assays; type: cell-based; details: inoculum 1×10^6 CFU/mL
[4] = test system: murine red blood cells (mRBCs); test: hemolytic assay; type: cell-based, mouse; details: compared to ebselen / among ebsulfur analogues tested
[5] = solubility in liquid Mueller-Hinton medium; type: physicochemical
[6] = test system: S. aureus ATCC 6538 (strain A); test: reduction of established biofilm; type: cell-based; details: 1× to […] MIC tested, concentration not given
NorA, efflux pump = details: NorA inhibitor; cited from earlier work
S. aureus ATCC 25923 = test: MIC, broth double dilution; type: cell-based; details: Staphylococcus aureus, ATCC25923, strain B = S. aureus ATCC 25923
MRSA NRS77 = test: MIC, broth double dilution; type: cell-based, S. aureus; details: Staphylococcus aureus, MRSA|NRS77, strain T = MRSA NRS77
[7] = test system: S. aureus ATCC 6538 (strain A); details: 2 μg/mL; cited from earlier work

SMILES	ROS production (DCFH-DA) [1]	MIC (E. faecium BM4105-RF)	membrane disruption (PI uptake) [2]	cytotoxicity (significant = >20% cell death) (HEK-293)	MIC values with time-kill inoculum size compared with standard MIC [3]	further results
O=c1c2ccccc2sn1-c1ccccc1 [2a, 2-phenyl-1,2-benzisothiazol-3(2H)-one]	led to production of ROS	2 to 7.8 µg/mL (≈ 8.8 to 34.3 µM)	no sign of membrane disruption	–	–	reduction of bacterial load (MRSA S22 (strain W)): 1.5 orders of magnitude
CC(C)c1ccc(-n2sc3ccccc3c2=O)cc1 [2e]	–	–	–	did not display any significant cytotoxicity	–	improvement in MIC values when compared to the parent compound 2a (S. aureus strains): up to 16 fold; difference between cytotoxic concentration and MIC values (HEK-293): up to 40 fold
O=c1c2ccccc2sn1-c1cccc(Br)c1 [2g]	–	–	–	–	remained identical	–
CC(C)c1cccc(-n2sc3ccccc3c2=O)c1 [2h]	–	2 to 7.8 µg/mL (≈ 7.42 to 29 µM)	–	did not display any significant cytotoxicity	remained identical	hemolytic activity, comparison [4]: less hemolytic when compared to ebselen; also recorded: least hemolytic; improvement in MIC values when compared to the parent compound 2a (S. aureus strains): up to 16 fold; difference between cytotoxic concentration and MIC values (HEK-293): up to 40 fold
COc1cc(OC)cc(-n2sc3ccccc3c2=O)c1 [2k]	–	2 to 7.8 µg/mL (≈ 6.96 to 27.1 µM)	–	–	–	–
O=c1c2ccccc2sn1-c1cccc2ccccc12 [2l]	–	–	–	did not display any significant cytotoxicity	–	–
O=c1c2ccccc2sn1-c1ccccn1 [2m]	–	–	–	–	–	solubility [5]: soluble enough for biological testing
CCCCCCn1sc2ccccc2c1=O [3b]	led to production of ROS	–	no sign of membrane disruption	–	–	reduction of bacterial load (MRSA S22 (strain W)): 1.5 orders of magnitude
CCCCCCCCn1sc2ccccc2c1=O [3c]	led to production of ROS	–	no sign of membrane disruption	–	–	hemolytic activity, comparison [4]: less hemolytic when compared to ebselen; biofilm reduction [6]: low to no biofilm reduction; reduction of bacterial load (MRSA S22 (strain W)): 1.5 orders of magnitude
O=[N+]([O-])c1ccc2[nH]c(-c3ccccc3)cc2c1 [5-nitro-2-phenyl-(1H)-indole]	–	–	–	–	–	pIC50 (NorA, efflux pump): > 5.30
NCC[C@H](O)C(=O)N[C@@H]1C[C@H](N)[C@@H](O[C@H]2O[C@H](CN)[C@@H](O)[C@H](O)[C@H]2O)[C@H](O)[C@H]1O[C@H]1O[C@H](CO)[C@@H](O)[C@H](N)[C@H]1O [AMK, amikacin, reference compound]	–	≥ 125 µg/mL	–	–	remained identical	MIC (S. aureus ATCC 25923): ≤ 0.5 µg/mL; MIC (MRSA NRS77): ≤ 0.5 µg/mL
O=c1c2ccccc2[se]n1-c1ccccc1 [Ebselen, 2-phenyl-1,2-benzisoselenazol-3(2H)-one, reference compound]	led to production of ROS	–	no sign of membrane disruption	very similar	remained identical	biofilm reduction [7]: approximately 60%
